The results in this text go back to ChEMBL document CHEMBL1125007 (J Med Chem, 1990).

The test system of data set [1] is CHO-AA8. Kind of data set: Cytotoxicity against AA8 cell line. In kind it is functional, cell-based. Conditions: Cricetulus griseus. Summed up: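 AA8 Chinese hamster ovary cells kept in log phase in Alpha MEM with 10% fetal calf serum. Drug was applied in 96-well microcultures for 18 h, then removed by three washes with fresh medium. Cells grew a further 72 h before cell density was read by methylene blue staining. IC50 is the nominal concentration cutting density to 50% of controls, with eight controls per plate.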

The subject of data set [2] is P388. Briefly: Increase in life span of the drug treated animals against P388 leukemia when treated at a optimal dose of 30 mg/kg. It is filed as functional. Conditions: Mus musculus. An outline of the steps:
(§1)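 Single intraperitoneal dose given in 0.1 or 0.2 mL of 30% v/v ethanol-water on day 1 after intraperitoneal inoculation of 10^6 P388 leukemia cells. ILS is the percent increase in lifespan of treated tumor-bearing animals at that optimal dose.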

Data set [3] has as its system P388. Kind of data set: Cytotoxicity against P388 leukemia cell line. In kind it is functional, cell-based. Conditions: Mus musculus. Summed up: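 P388 murine leukemia cells kept in log phase in RPMI 1640 with 10% fetal calf serum. Drug was present in 96-well microcultures for the whole 72 h growth period. Final cell density was read by a slightly modified MTT method. IC50 is the nominal concentration cutting density to 50% of controls, with eight control cultures per plate.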

Data set [4] in a line: Relative lipophilicity. It is filed as physicochemical. Conditions: octanol/water. An outline of the steps: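 Relative lipophilicity of the side-chain fragment -NH(CH2)nX-, calculated from substituent fragment values.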
For data set [5], the system named is UV4 (Cricetulus griseus). Briefly: Relative cytotoxic potency given as Hypersensitivity ratio of (IC50 for AA8 cell line) to (IC50 for UV4 cell line).
Data set [6] has as its system P388. Briefly: Optimal dose (i.p.) given after inoculation with wild type 10 E 6 P388/W leukemia cell lines, measured on day 1. It is filed as functional, Mus musculus. An outline of the steps:
as §1

Data set [7] has as its system Nucleic Acid. Kind of data set: pBR322/DHFR26 DNA crosslinking ability at a concentration of 0.02 uM determined after Agarose gel electrophoresis run for 4 hr; +/- indicates Slight crosslinking. In kind it is functional.
The nature of data set [8]: Rate constant for hydrolysis in aqueous acetone. In kind it is ADME. Set-up: scale not given here. Particulars: buffer.
For data set [9], the system named is P388. Briefly: Increase in life span of the drug treated animals against P388 leukemia when treated at a optimal dose of 45 mg/kg. In kind it is functional. Conditions: Mus musculus. An outline of the steps: as §1
Data set [10] concerns Nucleic Acid. Kind of data set: DNA crosslinking ability at a concentration of 0.2 uM determined after Agarose gel electrophoresis run for 24 hr; + indicates Significant crosslinking. In kind it is functional.
Data set [11] has as its system Nucleic Acid. Briefly: pBR322/DHFR26 DNA crosslinking ability at a concentration of 0.2 uM determined after Agarose gel electrophoresis run for 4 hr; + indicates Significant crosslinking. It is filed as functional.
The nature of data set [12]: Rate constant for alkylation of 4-(4-nitrobenzyl)pyridine. In kind it is ADME.
For data set [13], the system named is Nucleic Acid. Kind of data set: pBR322/DHFR26 DNA crosslinking ability at a concentration of 0.2 uM determined after Agarose gel electrophoresis run for 4 hr; ++ extensive Significant crosslinking. It is filed as functional.
Data set [14] deals with Nucleic Acid. Briefly: DNA crosslinking ability at a concentration of 0.2 uM determined after Agarose gel electrophoresis run for 24 hr; ++ indicates extensive crosslinking. In kind it is functional.
Data set [15] has as its system Nucleic Acid. Briefly: pBR322/DHFR26 DNA crosslinking ability at a concentration of 0.02 uM determined after Agarose gel electrophoresis run for 4 hr; + indicates Significant crosslinking. In kind it is functional.
Data set [16] relates to P388. Kind of data set: Increase in life span of the drug treated animals against P388 leukemia when treated at a optimal dose of 65 mg/kg; No activity at all doses. It is filed as functional, organism-based. The arrangement: dose 65 mg/kg. Particulars: Mus musculus. Summed up: as §1
Data set [17] relates to P388. Briefly: Increase in life span of the drug treated animals against P388 leukemia when treated at a optimal dose of 8.9 mg/kg. It is filed as functional. Conditions: Mus musculus. Summed up: as §1
The subject of data set [18] is P388. Briefly: Increase in life span of the drug treated animals against P388 leukemia when treated at a optimal dose of 65 mg/kg. In kind it is functional. Particulars: Mus musculus. Summed up:
as §1

Data set [19] concerns P388. Kind of data set: Increase in life span of the drug treated animals against P388 leukemia when treated at a optimal dose of 13.3 mg/kg. In kind it is functional. Particulars: Mus musculus. An outline of the steps:
as §1

The test system of data set [20] is P388. Kind of data set: Increase in life span of the drug treated animals against P388 leukemia when treated at a optimal dose of 26 mg/kg. In kind it is functional. Particulars: Mus musculus. An outline of the steps: as §1

The structures appear in SMILES notation.

One may read the IC50 as the concentration at which inhibition is half-maximal. By ILS is commonly meant the gain in survival time of treated over control animals, in per cent. Consider `Cl.ClCCN(CCCl)c1ccc(OCCNc2c3ccccc3nc3ccccc23)cc1`, for which the half-inhibitory concentration (IC50) in data set [1] is 270 nM; in data set [3], 72 nM. The ILS at 30 mg/kg in data set [2] came to 42%. This molecule also came in with a Relative lipophilicity in [4] of -0.02. For the same molecule, the HF in data set [5] was found to be 54. Moreover, in data set [6], the OD stood at 30 mg/kg.

With `Cl.Cl.Cl.Cl.ClCCN(CCCl)c1ccc(CCCNc2c3ccccc3nc3ccccc23)cc1`, the DNA crosslinking result in data set [7] is on record as “+/-”; in [10] it was “Significant crosslinking”; in data set [11], “Significant crosslinking”. Also, the results for the IC50 in data set [1] and in data set [3] were 310 nM and 61 nM, respectively. This molecule also had a KH in data set [8] of 14500 s⁻¹. The ILS at 45 mg/kg in data set [9] worked out at 25%. Moreover, the KNBP in data set [12] stood at 146000 s⁻¹. In data set [4], this molecule returned a Relative lipophilicity of 0.67. Besides, in data set [5], the HF was found to be 43. In [6], this molecule came in with an OD of 45 mg/kg.

With `Cl.Cl.Cl.Cl.ClCCN(CCCl)c1ccc(CCCCCNc2c3ccccc3nc3ccccc23)cc1`, the DNA crosslinking entry in data set [13], in [14] and in [15] was “extensive crosslinking” throughout. In addition, the IC50 in data set [1] turned out to be 310 nM; in data set [3], 82 nM. For the same molecule, the KH in data set [8] stood at 32000 s⁻¹. The molecule also returned an ILS at 45 mg/kg in data set [9] of 58%. This molecule returned a KNBP in data set [12] of 144000 s⁻¹. Besides, the Relative lipophilicity in data set [4] came to 1.75. Also, the HF in [5] is given as 59. Besides, the OD in data set [6] is 45 mg/kg.

Regarding `Cl.Cl.Cl.Cl.ClCCN(CCCl)c1ccc(CCCCNc2c3ccccc3nc3ccccc23)cc1`, the DNA crosslinking entry is recorded as “+/-” in [7], “Significant crosslinking” in [10] and “Significant crosslinking” in [11]. Moreover, the IC50 in data set [1] amounted to 440 nM; in data set [3], 86 nM. The molecule further gave a KH in data set [8] of 20600 s⁻¹. This molecule also yielded an ILS at 45 mg/kg in [9] of 52%. In addition, the KNBP in data set [12] turned out to be 225000 s⁻¹. This molecule displayed a Relative lipophilicity in [4] of 1.21. Further, the HF in data set [5] is given as 36. The molecule further gave an OD in data set [6] of 45 mg/kg.

`Cl.O=S(=O)(CCNc1c2ccccc2nc2ccccc12)c1ccc(N(CCCl)CCCl)cc1`: the half-maximal inhibitory concentration (IC50) came out at 18300 nM in data set [1] and 2300 nM in data set [3]. Further, in data set [16], the ILS result was “No activity”. This molecule had a Relative lipophilicity in [4] of -1.17. Further, the HF in data set [5] was found to be 3.3. In addition, in data set [6], the OD came to 65 mg/kg.

In turn, `O=C(O)CCCc1ccc(N(CCCl)CCCl)cc1` [CHLORAMBUCIL] registered an IC50 in data set [3] of 7500 nM. Further, in data set [5], the HF is on record as 58.

Turning to `ClCCN(CCCl)c1ccc(SCCCCCNc2c3ccccc3nc3ccccc23)cc1`, the IC50 in data set [3] was 380 nM. Also, in data set [4], the Relative lipophilicity is on record as 1.76. Also, the HF in data set [5] came to 19.

As for `Cl.Cl.Cl.Cl.ClCCN(CCCl)c1ccc(OCCCNc2c3ccccc3nc3ccccc23)cc1`, the IC50 turned out to be 380 nM in data set [1] and 47 nM in [3]. The same molecule registered an ILS at 8.9 mg/kg in [17] of 27%. The same molecule registered a Relative lipophilicity in data set [4] of 0.26. The HF in data set [5] was determined as 54. Moreover, the OD in data set [6] is 8.9 mg/kg.

Consider `Cl.Cl.Cl.Cl.ClCCN(CCCl)c1ccc(SCCNc2c3ccccc3nc3ccccc23)cc1`, for which the IC50 in data set [1] was 1200 nM; in data set [3], 372 nM. The molecule further gave an ILS at 65 mg/kg in data set [18] of 37%. In [4], this molecule registered a Relative lipophilicity of 0.42. In addition, in [5], the HF is 24. In addition, the OD in [6] was found to be 65 mg/kg.

On to `ClCCN(CCCl)c1ccc(OCCCCNc2c3ccccc3nc3ccccc23)cc1`, for which the 50% inhibitory concentration (IC50) in [1] came out at 280 nM; in data set [3], 63 nM. The ILS at 45 mg/kg in data set [9] stood at 47%. The molecule further came in with a Relative lipophilicity in data set [4] of 0.64. For the same molecule, in data set [5], the HF is 55. Also, the OD in [6] was found to be 45 mg/kg.

Consider `Cl.Cl.Cl.Cl.ClCCN(CCCl)c1ccc(SCCCNc2c3ccccc3nc3ccccc23)cc1`, for which the figures for the IC50 in [1] and in data set [3] were 1100 nM and 360 nM, respectively. This molecule showed an ILS at 13.3 mg/kg in [19] of 38%. This molecule also had a Relative lipophilicity in [4] of 0.79. Besides, the HF in data set [5] is reported as 18. In data set [6], this molecule registered an OD of 13.3 mg/kg.

As for `Cl.O=S(=O)(CCCNc1c2ccccc2nc2ccccc12)c1ccc(N(CCCl)CCCl)cc1`, the IC50 in data set [1] amounted to 9800 nM; in [3], 2600 nM. For the same molecule, in data set [16], the ILS result was “No activity”. This molecule also gave a Relative lipophilicity in [4] of -1.14. Also, the HF in [5] is 5.1. In [6], this molecule came in with an OD of 45 mg/kg.

For the molecule `ClCCN(CCCl)c1ccc(CCCCCCNc2c3ccccc3nc3ccccc23)cc1`, the KH in data set [8] was determined as 33900 s⁻¹. In addition, the DNA crosslinking result in [10], in data set [11] and in [15] was “Significant crosslinking” in each case. In data set [3], this molecule had an IC50 of 136 nM. For the same molecule, the KNBP in data set [12] was 157000 s⁻¹. Further, the Relative lipophilicity in data set [4] is given as 2.29. Also, the HF in data set [5] stood at 36.

Turning to `ClCCN(CCCl)c1ccc(OCCCCCNc2c3ccccc3nc3ccccc23)cc1`, the DNA crosslinking result in [10] is “Significant crosslinking”. This molecule came in with an IC50 in [3] of 50 nM. For the same molecule, the Relative lipophilicity in [4] was 1.18. Also, in data set [5], the HF came to 46.

In data set [3], `O=S(=O)(CCCCCNc1c2ccccc2nc2ccccc12)c1ccc(N(CCCl)CCCl)cc1` registered an IC50 of 750 nM. The Relative lipophilicity in data set [4] is reported as -0.38. For the same molecule, the HF in data set [5] is 1.

For the molecule `Cl.ClCCN(CCCl)c1ccc(SCCCCNc2c3ccccc3nc3ccccc23)cc1`, the IC50 in data set [1] stood at 1370 nM; in data set [3], 490 nM. The ILS at 26 mg/kg in [20] came to 48%. The same molecule displayed a Relative lipophilicity in [4] of 1.22. For the same molecule, the HF in data set [5] turned out to be 21. Further, in data set [6], the OD was 26 mg/kg.

As for `Cl.O=S(=O)(CCCCNc1c2ccccc2nc2ccccc12)c1ccc(N(CCCl)CCCl)cc1`, the IC50 amounted to 1700 nM in data set [1] and 1900 nM in data set [3]. Moreover, the ILS result in data set [16] was “No activity”. For the same molecule, the Relative lipophilicity in data set [4] is -0.92. The HF in data set [5] is on record as 1.4. Further, the OD in data set [6] was 30 mg/kg.
